In ChEMBL document CHEMBL1146502, “Dimeric flavonol glycoside and galloylated C-glucosylchromones from Kunzea ambigua” (J Nat Prod, 2004):

Tests used:
Format in all cases: cell-based
[1] = Cytotoxicity against human Raji cells assessed as cell viability at 500 molar ratio; details: read-out: Activity
Raji [2] = experiment: Inhibition of TPA-induced EBV-early antigen activation in human Raji cells assessed as EA activation at 500 molar ratio after 48 hrs relative to TPA; details: human gammaherpesvirus 4
Outline: (§1)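 Raji cells (EBV genome-carrying, virus nonproducer) were grown in RPMI-1640 with 10% FBS. Cells at 1 × 10⁶/mL were held 48 h at 37 °C with 4 mM n-butyric acid, TPA 20 ng (32 pmol)/mL, and test compound in DMSO, dosed as a mol ratio to TPA. EA-positive cells in smears were scored by indirect immunofluorescence, with ≥500 cells counted, in triplicate. Results are given relative to the butyrate+TPA control (100%).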

Raji [3] = experiment: Inhibition of TPA-induced EBV-early antigen activation in human Raji cells assessed as EA activation at 10 molar ratio after 48 hrs relative to TPA; details: human gammaherpesvirus 4; outline: as §1
[4] = Cytotoxicity against human Raji cells assessed as cell viability at 100 molar ratio; details: read-out: Activity
[5] = Cytotoxicity against human Raji cells assessed as cell viability at 1000 molar ratio; details: read-out: Activity
Raji [6] = experiment: Inhibition of TPA-induced EBV-early antigen activation in human Raji cells assessed as EA activation at 1000 molar ratio after 48 hrs relative to TPA; details: human gammaherpesvirus 4; outline: as §1
Raji [7] = experiment: Inhibition of TPA-induced EBV-early antigen activation in human Raji cells assessed as EA activation at 100 molar ratio after 48 hrs relative to TPA; details: human gammaherpesvirus 4; outline: as §1
[8] = Cytotoxicity against human Raji cells assessed as cell viability at 10 molar ratio; details: read-out: Activity

O=C(O[C@@H]1Cc2c(O)cc(O)cc2O[C@@H]1c1cc(O)c(O)c(O)c1)c1cc(O)c(O)c(O)c1 [EPIGALOCATECHIN GALLATE]
viability at 500 molar ratio [1]: 80%
EBV-EA activation relative to control (%) (Raji [2]): 34.9%
EBV-EA activation relative to control (%) (Raji [3]): 87.7%
viability at 100 molar ratio [4]: 80%
viability at 1000 molar ratio [5]: 70%
EBV-EA activation relative to control (%) (Raji [6]): 6.4%
EBV-EA activation relative to control (%) (Raji [7]): 68.1%
viability at 10 molar ratio [8]: 80%

Cc1c(O)c(Cc2c(O)cc3oc(-c4ccc(O)c(O)c4)c(O[C@@H]4O[C@@H](C)[C@H](O)[C@@H](O)[C@H]4O)c(=O)c3c2O)c2oc(-c3ccc(O)c(O)c3)c(O[C@@H]3O[C@@H](C)[C@H](O)[C@@H](O)[C@H]3O)c(=O)c2c1O [KUNZEAGIN A]
viability at 500 molar ratio [1]: 80%
EBV-EA activation relative to control (%) (Raji [2]): 32.5%
EBV-EA activation relative to control (%) (Raji [3]): 90.5%
viability at 100 molar ratio [4]: 80%
viability at 1000 molar ratio [5]: 70%
EBV-EA activation relative to control (%) (Raji [6]): 4.3%
EBV-EA activation relative to control (%) (Raji [7]): 66.1%
viability at 10 molar ratio [8]: 80%

CC(C)c1cc(=O)c2c(O)cc(O)c([C@@H]3O[C@H](CO)[C@@H](O)[C@H](O)[C@H]3O)c2o1
viability at 500 molar ratio [1]: 80%
EBV-EA activation relative to control (%) (Raji [2]): 29.6%
EBV-EA activation relative to control (%) (Raji [3]): 100%
viability at 100 molar ratio [4]: 80%
viability at 1000 molar ratio [5]: 70%
EBV-EA activation relative to control (%) (Raji [6]): 9.1%
EBV-EA activation relative to control (%) (Raji [7]): 72.5%
viability at 10 molar ratio [8]: 80%

CC(C)c1cc(=O)c2c(O)c([C@@H]3O[C@H](CO)[C@@H](O)[C@H](O)[C@H]3O)c(O)cc2o1
viability at 500 molar ratio [1]: 80%
EBV-EA activation relative to control (%) (Raji [2]): 23.7%
EBV-EA activation relative to control (%) (Raji [3]): 91%
viability at 100 molar ratio [4]: 80%
viability at 1000 molar ratio [5]: 70%
EBV-EA activation relative to control (%) (Raji [6]): 4.6%
EBV-EA activation relative to control (%) (Raji [7]): 65%
viability at 10 molar ratio [8]: 80%

CC(C)c1cc(=O)c2c(O)cc(O)c([C@@H]3O[C@H](CO)[C@@H](O)[C@H](O)[C@H]3OC(=O)c3cc(O)c(O)c(O)c3)c2o1
viability at 500 molar ratio [1]: 80%
EBV-EA activation relative to control (%) (Raji [2]): 31.6%
EBV-EA activation relative to control (%) (Raji [3]): 100%
viability at 100 molar ratio [4]: 80%
viability at 1000 molar ratio [5]: 70%
EBV-EA activation relative to control (%) (Raji [6]): 11.5%
EBV-EA activation relative to control (%) (Raji [7]): 74.7%
viability at 10 molar ratio [8]: 80%

CC(C)c1cc(=O)c2c(O)c([C@@H]3O[C@H](CO)[C@@H](O)[C@H](O)[C@H]3OC(=O)c3cc(O)c(O)c(O)c3)c(O)cc2o1
viability at 500 molar ratio [1]: 80%
EBV-EA activation relative to control (%) (Raji [2]): 26.8%
EBV-EA activation relative to control (%) (Raji [3]): 94.8%
viability at 100 molar ratio [4]: 80%
viability at 1000 molar ratio [5]: 70%
EBV-EA activation relative to control (%) (Raji [6]): 5.9%
EBV-EA activation relative to control (%) (Raji [7]): 70.4%
viability at 10 molar ratio [8]: 80%
